# Results of several laboratories.
# Protocols differ between the studies behind these lines.
# Host: human
# Medium: plasma
Structure (SMILES),setting,Cmax [ng/mL]
CC[C@H](C)[C@H](NC(=O)[C@H](CC(C)C)NC(=O)[C@H](Cc1c[nH]c2ccccc12)NC(=O)[C@H](CCC(N)=O)NC(=O)[C@@H](NC(=O)[C@H](Cc1ccccc1)NC(=O)[C@H](C)NC(=O)[C@H](CCCCNC(=O)COCCOCCNC(=O)COCCOCCNC(=O)CC[C@H](NC(=O)CCCCCCCCCCCCCCCCCCC(=O)O)C(=O)O)NC(=O)[C@H](CCC(N)=O)NC(=O)[C@H](C)NC(=O)[C@@H](NC(=O)[C@H](CCCCN)NC(=O)[C@H](CC(=O)O)NC(=O)[C@H](CC(C)C)NC(=O)C(C)(C)NC(=O)[C@@H](NC(=O)[C@H](CO)NC(=O)[C@H](Cc1ccc(O)cc1)NC(=O)[C@H](CC(=O)O)NC(=O)[C@H](CO)NC(=O)[C@@H](NC(=O)[C@H](Cc1ccccc1)NC(=O)[C@@H](NC(=O)CNC(=O)[C@H](CCC(=O)O)NC(=O)C(C)(C)NC(=O)[C@@H](N)Cc1ccc(O)cc1)[C@@H](C)O)[C@@H](C)O)[C@@H](C)CC)[C@@H](C)CC)C(C)C)C(=O)N[C@@H](C)C(=O)NCC(=O)NCC(=O)N1CCC[C@H]1C(=O)N[C@@H](CO)C(=O)N[C@@H](CO)C(=O)NCC(=O)N[C@@H](C)C(=O)N1CCC[C@H]1C(=O)N1CCC[C@H]1C(=O)N1CCC[C@H]1C(=O)N[C@@H](CO)C(N)=O,"subcutaneous, 4.5 mg, multiple doses, healthy volunteers",884
c1cc([C@H]2CC[C@]3(CC2)OO[C@]2(O3)C3CC4CC(C3)CC2C4)ccc1OCCN1CCOCC1,"oral, 800 mg, patients",1710
N=C(N)NCCC[C@@H](NC(=O)[C@@H](N)Cc1ccccc1)C(=O)N[C@@H](Cc1ccccc1)C(=O)N[C@@H](CCCCN)C(N)=O,"subcutaneous, 15 mg, multiple doses, once daily, patients",726
C=C(C)[C@@H]1CC[C@]2(NCCN3CCS(=O)(=O)CC3)CC[C@]3(C)[C@H](CC[C@@H]4[C@@]5(C)CC=C(C6=CC[C@@](COc7ncccc7C#N)(C(=O)O)CC6)C(C)(C)[C@@H]5CC[C@]43C)[C@@H]12,"oral, 100 mg, single dose, fasted, tablet",228
Cc1ncc2n1-c1ccc(Cl)cc1C(c1ccccc1F)=NC2,"oral, 2 mg",10.3
CN(C)CCc1c[nH]c2ccccc12,"intravenous, 9 mg, healthy volunteers, infusion",20.8
CC(=C/C=C/C(C)=C/C(=O)O)/C=C1\CCCc2ccccc21,"oral, 20 mg, single dose, fasted, healthy volunteers",~70
C=CCNc1c(O)cc2c(O)c1C[C@@H](C)C[C@H](OC)[C@H](O)[C@@H](C)/C=C(\C)[C@H](OC(N)=O)[C@@H](OC)/C=C\C=C(/C)C(=O)N2,"intravenous, 400 mg/m², patients, infusion",7800
